From PubChem
Hits are enriched below; roughly 2.8% of the tested compounds scored in any of these assays.
EP2 modulator: modulates human prostaglandin E2 receptor EP2 signaling. EP2-expressing cells, cAMP HTRF FRET, PGE2 co-stimulation. induction, % at 25 µM. 260,000 compounds, 0.83% hits;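 active = compounds whose cAMP rise, as percent of the full-agonist control response, exceeds 60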;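 note: rat C6 glioma line stably carrying human EP2 under a CMV promoter; the protocol text gives 20 µM as final concentration; 100% = response of wells given 1 µM PGE2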
Target sequence (P43116 whole entry, looked up): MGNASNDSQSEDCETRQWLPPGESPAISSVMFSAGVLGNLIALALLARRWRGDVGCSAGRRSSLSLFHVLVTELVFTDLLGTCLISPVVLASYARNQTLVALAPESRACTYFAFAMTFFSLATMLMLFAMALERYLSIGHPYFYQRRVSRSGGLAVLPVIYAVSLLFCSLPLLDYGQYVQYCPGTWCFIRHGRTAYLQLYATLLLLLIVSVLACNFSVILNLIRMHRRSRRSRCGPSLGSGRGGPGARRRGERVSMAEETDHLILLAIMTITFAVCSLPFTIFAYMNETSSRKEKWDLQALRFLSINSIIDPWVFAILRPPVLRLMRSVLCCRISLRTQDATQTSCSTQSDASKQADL
NPY Y1 blocker: antagonists of human neuropeptide Y receptor Y1; HEK293-CNG Y1 cells, membrane potential fluorescence; NPY at EC95, then isoproterenol; inhibition, % at 3.6 µM; 200,000 compounds, 1% hits; AID 1040;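 active = inhibition above the campaign mean inhibition of all tested compounds plus 3 SD, cut at about 20% in these data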;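 note: 0% = DMSO wells given NPY plus isoproterenol and 100% = isoproterenol alone without NPY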
Target sequence (P25929 whole entry, looked up): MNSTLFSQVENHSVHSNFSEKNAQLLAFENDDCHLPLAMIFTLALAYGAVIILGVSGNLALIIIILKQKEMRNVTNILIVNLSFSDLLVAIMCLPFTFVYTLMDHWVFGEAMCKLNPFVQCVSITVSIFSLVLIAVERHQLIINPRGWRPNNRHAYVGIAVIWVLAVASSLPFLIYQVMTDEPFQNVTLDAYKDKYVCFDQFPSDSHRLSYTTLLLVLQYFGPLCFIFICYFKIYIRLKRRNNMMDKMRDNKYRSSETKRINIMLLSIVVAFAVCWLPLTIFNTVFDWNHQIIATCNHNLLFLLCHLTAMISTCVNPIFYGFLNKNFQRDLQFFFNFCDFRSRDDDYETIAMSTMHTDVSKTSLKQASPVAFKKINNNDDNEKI
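Material: HEK293 Y1/CNG channel cell line; also added: NPY (25 nM), isoproterenol (1 µM), Ro 20-1724 (25 µM); doses: one concentration, 3.6 µM, in 0.4% DMSO; schedule: compound incubation 1 h at room temperature, readout 45 min post-stimulation; technique: membrane potential fluorescence; measure: fluorescence ratio normalized to % inhibition between controls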
NPY-Y2 PAM-ag: human NPY-Y2 potentiation or agonism, primary screen; activation, % at 3.6 µM; P49146; cells expressing NPY-Y2, potentiator/agonist read-out; 220,000 compounds, 0.45% hits; AID 1359; in the data active = activation above about 27%;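 note: cells stimulated with NPY near EC25 plus isoproterenol at EC100; 0% = vehicle plus submaximal agonist and 100% = vehicle plus saturating agonist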
PGE2 EP2 inh: blocks the human prostaglandin E2 receptor EP2; P43116; C6 glioma cells expressing human EP2, cAMP TR-FRET; cells stimulated with saturating PGE2; 260,000 compounds, 0.52% hits; inhibition, % at 25 µM; AID 1422;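 active = percent inhibition above 40 after rounding to a whole number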;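 note: rat C6 glioma host cells with rolipram phosphodiesterase inhibitor present; the protocol text gives 20 µM as final concentration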
NPY1 pot ag: human NPY-Y1 potentiation or agonism, primary screen | P25929 | NPY-Y1 expressing cells, potentiator/agonist activation | activation, % at 3.6 µM | 220,000 compounds, 0.37% hits | AID 1304; in the data active = activation above about 33%, passing the limit was not always enough;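 note: cells stimulated with NPY at EC10 then isoproterenol at EC100; 0% = low agonist plus stimulus and 100% = saturating agonist plus stimulus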
NPY-Y2 antag: antagonists of human neuropeptide Y receptor Y2; P49146; NPY-Y2 expressing cells, antagonist mode; inhibition, % at 2.7 µM; 140,000 compounds, 0.99% hits; AID 793; in the data active = inhibition above about 17%;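 note: 0% = vehicle with agonist challenge and 100% = reference antagonist with challenge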
NPY1 antag ctr: human NPY-Y1 antagonism in NPY-Y2 counter-screen. shares compounds with NPY-Y2 antag. cell-based NPY-Y1 antagonism counterscreen. inhibition, % at 3.6 µM. 710 compounds, 19% hits. AID 1256; in the data active = inhibition above about 20%;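 note: cells challenged with NPY then isoproterenol with cAMP sensed through a CNG channel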
NPY-Y2 ant conf: confirmation of human neuropeptide Y receptor Y2 antagonists; 710 compounds, 32% hits; HEK293 NPY-Y2 CNG channel, membrane potential fluorescence; shares compounds with NPY-Y2 antag; inhibition, % at 2.8 µM;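 active = mean inhibition of triplicate wells above the hit cutoff set in the primary screen, cut at about 17% in these data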;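 note: 0% = DMSO with NPY challenge and 100% = BIIE0246 high control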
Starred values were filed as active, the others as inactive; x = no result shown.

SMILES | EP2 modulator | NPY Y1 blocker | NPY-Y2 PAM-ag | PGE2 EP2 inh | NPY1 pot ag | NPY-Y2 antag | NPY1 antag ctr | NPY-Y2 ant conf
CC1CCN(c2nc3c(c(=O)[nH]2)CCN(Cc2ccc(OCC(=O)O)cc2)C3)CC1 | -7 | x | x | 3 | x | x | x | x
Nc1ccc(S(=O)(=O)c2cccc(N)c2)cc1 | -7 | 0 | 14 | 6 | 5 | 0 | x | x
CN1/C(=C/C(=O)C2CC2)Sc2ccccc21 | -33 | x | x | 9 | x | x | x | x
Cc1ccc(SCC(=O)N2CCOCC2)cc1 | 18 | -8 | -4 | 11 | 5 | 2 | x | x
COc1cccc(C2(NC(=O)c3cc(C(C)(C)C)nn3C)CCCCC2)c1 | 7 | x | x | 4 | x | x | x | x
c1ccc(N2CCN(c3nc(NCc4ccco4)c4ccccc4n3)CC2)cc1 | -34 | 12 | 32* | 15 | -7 | 19* | 9 | 7
Cc1ccc(S(=O)(=O)C(c2ccccc2)c2c(C)noc2C)cc1 (centres undefined) | 26 | 2 | -12 | 11 | -7 | 17* | 3 | 57*
Cn1c(=O)oc2cc(S(=O)(=O)NC3(c4ccccc4F)CC3)ccc21 | -83 | x | x | 7 | x | x | x | x
CC1CCc2c(sc3nc(SCC(=O)Nc4c[nH]c(=O)[nH]c4=O)[nH]c(=O)c23)C1 (centres undefined) | 14 | x | x | 10 | x | x | x | x
O=C(Nc1ccccc1)OCc1cc(-c2ccccc2Cl)on1 | -35 | 16 | -19 | x | -10 | 22* | 19 | 18*
Oc1ccc(-c2nc3ccccc3s2)cc1 | -43 | x | 10 | 8 | 11 | x | x | x
CCN(CC)CC(=O)Nc1cc(N(C)C)nc2ccccc12 | -13 | x | -1 | 9 | -13 | x | x | x
CN1C(=O)NC2(O)C(=O)c3ccccc3C12O (centres undefined) | 17 | 5 | -7 | 10 | -18 | 19* | -1 | 3
COc1ccc2cc3cc(C(=O)Nc4ccccc4N4CCN(C)CC4)oc3nc2c1 | -20 | 17 | -1 | 30 | -19 | 18* | 7 | 16
O=C(Nc1ccc([N+](=O)[O-])cc1)Nc1ccc(Cl)cc1F | -53 | -3 | 12 | 13 | 8 | x | x | x
COc1ccc(/C=N/NC(=O)c2nc(-c3ccccc3)cc(-c3ccccc3)n2)cc1 | -10 | 2 | -57 | 15 | -53 | 20* | 22* | 27*
COC(=O)C1=C(C)NC(=O)C1(NC(=O)c1ccncc1)C(F)(F)F (centres undefined) | 10 | 1 | 6 | 8 | 26 | x | x | x
CC(=O)NC1(c2ccccc2)CCN(c2nc(C)cc(C)n2)CC1 | 38 | 15 | -10 | 9 | -20 | 49* | 35* | 35*
Clc1ccccc1-c1nc2ccccc2c2nc3ccccc3n12 | 43 | 0 | -4 | 2 | -9 | 18* | 17 | 13
N#Cc1nc(-c2cccs2)oc1N1CCN(c2ccccc2)CC1 | 13 | 12 | -7 | 12 | -49 | 18* | 7 | 12
CCOC(=O)c1c(C)oc2ccc(NS(=O)(=O)c3ccc4c5c(cccc35)C(=O)N4)cc12 | -20 | 10 | -14 | 3 | -45 | 27* | 5 | 14
CCCc1nc(C(C)(C)O)c(C(=O)OCc2oc(=O)oc2C)n1Cc1ccc(-c2ccccc2-c2nn[nH]n2)cc1 | 21 | x | x | 10 | x | x | x | x
Cc1cc(C)c2c(=O)[nH]c(SCC(=O)Nc3ccccc3)nc2n1 | 13 | -1 | -8 | 14 | -7 | 19* | 1 | 5
CCC(C)(C)n1nnnc1C(c1ccc2ncccc2c1)N1CCCC(C)C1 (centres undefined) | 34 | 19 | -1 | 7 | -11 | 18* | 11 | 10
C/C(=N\Nc1ccc([N+](=O)[O-])cc1)c1ccc(C#N)cc1 | -23 | x | 14 | 16 | 20 | x | x | x
SMILES | EP2 modulator | NPY Y1 blocker | NPY-Y2 PAM-ag | PGE2 EP2 inh | NPY1 pot ag | NPY-Y2 antag | NPY1 antag ctr | NPY-Y2 ant conf
COc1ccc(CNCC(O)(c2ccc(Cl)cc2)c2ccc(Cl)cc2)cc1 | -3 | 12 | -10 | 10 | -17 | 6 | x | x
CCOc1ccc(C(CC(=O)O)NC(=O)c2sc3ccccc3c2Cl)cc1 (centres undefined) | 21 | 18 | -23 | 15 | -43 | 19* | 22* | 28*
N#Cc1nc(COc2cccc(Cl)c2)oc1N1CCN(c2ccccc2)CC1 | -51 | 8 | -18 | 7 | -20 | 25* | 15 | 20*
CCCNC(=O)c1c(NC(=O)c2cc(OC)c(OC)c(OC)c2)sc2c1CCCC2 | -49 | x | x | 13 | x | x | x | x
O=C(CN1CCN(C(=O)c2ccco2)CC1)Nc1cccc2ccccc12 | -20 | x | x | 27 | x | x | x | x
CCn1c(SCc2ccccc2Cl)nc2nc3c(cc2c1=O)CCCC3 | 24 | 3 | -2 | 8 | -52 | 18* | 9 | 14
COC(=O)c1ccc(Oc2nc(C)cc(Oc3ccccc3)n2)cc1 | 59 | 4 | 17 | 9 | 18 | 4 | x | x
CCCCSc1nc(CCC)cc(=O)[nH]1 | 15 | 5 | -17 | 5 | -22 | 5 | x | x
COc1ccc(OCc2n[nH]c(=S)n2C)cc1 | -10 | x | x | 24 | x | x | x | x
O=C(c1ccccn1)N(Cc1ccco1)C1(C(=O)NC2CCCCC2)CCCCC1 | 5 | 19 | 1 | 8 | 2 | 32* | 11 | 6
N#CC(C#N)C1(c2c(C34CC5CC(CC(C5)C3)C4)[nH][nH]c2=O)C(=O)Nc2ccccc21 (centres undefined) | -116 | x | x | 31 | x | x | x | x
Cc1cc(OCC(=O)O/N=C(\N)c2ccccc2)ccc1Cl | 3 | 10 | -4 | 7 | -10 | 19* | 7 | 10
O=P(CCCCCCCCCP(=O)(c1ccccc1)c1ccccc1)(c1ccccc1)c1ccccc1 | 20 | -7 | -16 | 8 | 27 | 18* | 2 | 111*
Cc1nc(C(=O)Nc2cccc(Cl)c2)nn1-c1cc(OC(C)C)c(Cl)cc1Cl | -7 | 18 | -36 | 4 | -40 | 17* | 20* | 16
CCn1c(=O)oc2cc(S(=O)(=O)NCC(c3ccc(F)cc3)N(C)C)ccc21 (centres undefined) | -49 | x | x | 11 | x | x | x | x
CCN(CC)C(C(=O)Nc1ccc(C(C)C)cc1)c1ccc2c(c1)OCO2 (centres undefined) | 18 | 16 | -14 | 10 | -6 | 18* | 7 | 14
C/C(Cl)=C/Cn1c(NCCCn2ccnc2)nc2c1c(=O)n(C)c(=O)n2C | 2 | x | x | 10 | x | x | x | x
CC1CCCN(C(=O)CSc2nnc(-c3c[nH]c4ccccc34)o2)C1 (centres undefined) | -15 | 8 | -15 | 16 | -6 | 23* | 6 | 6
